Measurements: ChEMBL document CHEMBL2177000, “Pharmacokinetic optimization of class-selective histone deacetylase inhibitors and identification of associated candidate predictive biomarkers of hepatocellular carcinoma tumor response” (J Med Chem, 2012)
pIC50: −log10 of the molar value. In brackets after ≈: the same amount, converted by molar mass. Each block holds one compound with its values, some of them ahead of it. Activity calls are given as the source filed them. No cut-off for these calls is given here.

Columns and labels:
[1] = Antitumor activity against treatment responding human hepatocellular carcinoma patient tumor xenografted in BALB/C mouse assessed as tumor growth inhibition at 100 mg/kg, po administered every other day for 4 weeks; type: functional; details: 672 h, read-out: TGI
Outline: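 Tumor fragments (3×3×3 mm3) from HCC patients implanted subcutaneously in right flank of female BALB/c nu/nu mice (6−7 weeks). At about 200 (150−250) mm3, randomized (n = 10 per arm); Q2D PO 100 mpk in 15% Kleptose pH 4.5 tartaric buffer, about four weeks; caliper tumor volume three times weekly.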

Mus musculus [2] = test: Cmax in BALB/C mouse at 10 mg/kg, po or 2 mg/kg, iv by LC-MS/MS method; type: ADME, organism-based; details: in vivo
Outline: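 Female-unspecified BALB/C nude mice (15−20 g, N = 16 per arm); iv bolus 2 mg/kg in 5% DMSO/40% PEG400/55% saline and/or oral gavage 10 mg/kg as 0.445% microcrystalline cellulose microsuspension. Blood sampled at nine (iv) or eight (po) time points into sodium heparin tubes; plasma by LC-MS/MS; noncompartmental analysis.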

BGC-823 = type: functional, Homo sapiens
Mus musculus [3] = test: Oral bioavailability in BALB/C mouse at 10 mg/kg by LC-MS/MS method; type: ADME, organism-based; details: in vivo
Outline: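 Bioavailability from single-dose iv (2 mg/kg, 5% DMSO/40% PEG400/55% saline) and oral gavage (10 mg/kg, 0.445% microcrystalline cellulose microsuspension) studies in BALB/C nude mice (N = 16 per arm); plasma at eight (po) or nine (iv) time points, LC-MS/MS, noncompartmental analysis.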

SMMC-7721 = type: functional, Homo sapiens
[4] = Solubility in 50 mM phosphate buffer at pH 6.5 by HPLC method; type: physicochemical
Outline: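 10 mM DMSO stock dried, residue redissolved in 50 mM phosphate buffer pH 6.5, stirred 1 h and shaken 2 h, left overnight, filtered and analysed by HPLC against calibration standards of 50−500 μM diluted from the DMSO stock.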

Mus musculus [5] = test: Up-regulation of CACNA1G gene expression in human hepatocellular carcinoma patient tumor xenografted in BALB/C mouse at 100 mg/kg, po administered every other day for 4 weeks by […]; type: functional, organism-based; set-up: dose 100 mg/kg
Outline: (§1)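 Patient HCC tumor fragments (3 × 3 × 3 mm3) implanted subcutaneously in female BALB/c nu/nu mice; at ~200 (150−250) mm3 dosed orally Q2D 100 mpk in 15% Kleptose pH 4.5 tartaric buffer for about four weeks. Tumor RNA (TRIzol, DNase I) run on 22-gene qRT-PCR array, normalized to GAPDH/β-glucuronidase by ΔCt, fold change versus day 0.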

Mus musculus [6] = test: Up-regulation of TFPI2 gene expression in human hepatocellular carcinoma patient tumor xenografted in BALB/C mouse at 100 mg/kg, po administered every other day for 4 weeks by […]; type: functional, organism-based; set-up: dose 100 mg/kg; outline: as §1
Mus musculus [7] = test: Up-regulation of HIC1 gene expression in human hepatocellular carcinoma patient tumor xenografted in BALB/C mouse at 100 mg/kg, po administered every other day for 4 weeks by […]; type: functional, organism-based; set-up: dose 100 mg/kg; outline: as §1
Mus musculus [8] = test: Up-regulation of CDKN1C gene expression in human hepatocellular carcinoma patient tumor xenografted in BALB/C mouse at 100 mg/kg, po administered every other day for 4 weeks by […]; type: functional, organism-based; set-up: dose 100 mg/kg; outline: as §1
Mus musculus [9] = test: Up-regulation of CDH1 gene expression in human hepatocellular carcinoma patient tumor xenografted in BALB/C mouse at 100 mg/kg, po administered every other day for 4 weeks by […]; type: functional, organism-based; set-up: dose 100 mg/kg; outline: as §1
SGC-7901 = test: Induction of cell cycle arrest in human SGC7901 cells assessed as reduction in accumulation at S phase incubated for 24 hrs by flow cytometry; type: functional, cell-based
Outline: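 SGC-7901 cells (1 × 10^5, about 50% confluent) treated 24 h with a concentration series; fixed in chilled 70% ethanol 1 h at 4 °C, stained 1 h at room temperature with propidium iodide (50 μg/mL) plus RNase A and 0.05% Triton X-100; analysed by flow cytometry.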

Mus musculus [10] = test: Inhibition of Class 1 histone deacetylase in treatment non-responding human hepatocellular carcinoma patient tumor xenografted in BALB/C mouse assessed as induction of histone H3 acetylation at 100 mg/kg, po administered every other day for 4 weeks by immunohistochemistry; type: functional, organism-based; set-up: dose 100 mg/kg
Outline: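 Patient-derived HCC xenografts in female nude mice given 100 mpk Q2D PO (15% Kleptose, pH 4.5 tartaric buffer); single dose on last day, tumors harvested 0 to 24 h post-dose. Paraffin sections, citrate pH 6.0 antigen retrieval, anti-Ac-H3 (Lys9) 1:200 overnight 4 °C, HRP/DAB; scored 0−3 independently by two pathologists.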

Mus musculus [11] = test: Down-regulation of CFLAR gene expression in human hepatocellular carcinoma patient tumor xenografted in BALB/C mouse at 100 mg/kg, po administered every other day for 4 weeks by […]; type: functional, organism-based; set-up: dose 100 mg/kg
Outline: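 Patient-derived HCC xenografts dosed 100 mpk Q2D PO; tumor total RNA (TRIzol, DNase I treated, column-purified) run on a customized 22-gene qRT-PCR array; ΔCt against mean of GAPDH and β-glucuronidase, fold-change relative to day 0 (pre-treatment).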

Mus musculus [12] = test: Up-regulation of PYCARD gene expression in human hepatocellular carcinoma patient tumor xenografted in BALB/C mouse at 100 mg/kg, po administered every other day for 4 weeks by […]; type: functional, organism-based; set-up: dose 100 mg/kg; outline: as §1
[13] = Clearance in human liver microsomes at 1 uM incubated for 10 mins by LC-MS/MS method; type: ADME, Microsome
Outline: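 Liver microsomes (human or mouse, 0.5 mg/mL) in 100 mM potassium phosphate pH 7.4 with 1 μM compound, prewarmed 10 min at 37 °C, started with NADPH (10 mM); stopped at 0, 3, 6, 9, 15, 30 min with ice-cold methanol containing tolbutamide internal standard; LC-MS/MS. Hepatic clearance (mL/min/kg) calculated from intrinsic clearance.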

[14] = Volume of distribution at steady state in BALB/C mouse at 10 mg/kg, po or 2 mg/kg, iv by LC-MS/MS method; type: ADME, organism-based; set-up: unit not given here; details: in vivo, read-out: Vdss
Outline: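 Single-dose PK: iv bolus 2 mg/kg in 5% DMSO/40% PEG400/55% saline and/or oral gavage 10 mg/kg as 0.445% microcrystalline cellulose microsuspension; BALB/C nude mice (15−20 g, N = 16 per arm) or male Sprague−Dawley rats (250 ± 20 g, N = 3). Blood at eight (po) or nine (iv) time points into sodium heparin, plasma by LC-MS/MS, noncompartmental analysis.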

[15] = biological target: Voltage-gated inwardly rectifying potassium channel KCNH2 (Homo sapiens, UniProt Q12809); test: Inhibition of human ERG expressed in CHO cells by patch clamp method; type: cell-based
Chain of Voltage-gated inwardly rectifying potassium channel KCNH2 (Q12809 whole entry): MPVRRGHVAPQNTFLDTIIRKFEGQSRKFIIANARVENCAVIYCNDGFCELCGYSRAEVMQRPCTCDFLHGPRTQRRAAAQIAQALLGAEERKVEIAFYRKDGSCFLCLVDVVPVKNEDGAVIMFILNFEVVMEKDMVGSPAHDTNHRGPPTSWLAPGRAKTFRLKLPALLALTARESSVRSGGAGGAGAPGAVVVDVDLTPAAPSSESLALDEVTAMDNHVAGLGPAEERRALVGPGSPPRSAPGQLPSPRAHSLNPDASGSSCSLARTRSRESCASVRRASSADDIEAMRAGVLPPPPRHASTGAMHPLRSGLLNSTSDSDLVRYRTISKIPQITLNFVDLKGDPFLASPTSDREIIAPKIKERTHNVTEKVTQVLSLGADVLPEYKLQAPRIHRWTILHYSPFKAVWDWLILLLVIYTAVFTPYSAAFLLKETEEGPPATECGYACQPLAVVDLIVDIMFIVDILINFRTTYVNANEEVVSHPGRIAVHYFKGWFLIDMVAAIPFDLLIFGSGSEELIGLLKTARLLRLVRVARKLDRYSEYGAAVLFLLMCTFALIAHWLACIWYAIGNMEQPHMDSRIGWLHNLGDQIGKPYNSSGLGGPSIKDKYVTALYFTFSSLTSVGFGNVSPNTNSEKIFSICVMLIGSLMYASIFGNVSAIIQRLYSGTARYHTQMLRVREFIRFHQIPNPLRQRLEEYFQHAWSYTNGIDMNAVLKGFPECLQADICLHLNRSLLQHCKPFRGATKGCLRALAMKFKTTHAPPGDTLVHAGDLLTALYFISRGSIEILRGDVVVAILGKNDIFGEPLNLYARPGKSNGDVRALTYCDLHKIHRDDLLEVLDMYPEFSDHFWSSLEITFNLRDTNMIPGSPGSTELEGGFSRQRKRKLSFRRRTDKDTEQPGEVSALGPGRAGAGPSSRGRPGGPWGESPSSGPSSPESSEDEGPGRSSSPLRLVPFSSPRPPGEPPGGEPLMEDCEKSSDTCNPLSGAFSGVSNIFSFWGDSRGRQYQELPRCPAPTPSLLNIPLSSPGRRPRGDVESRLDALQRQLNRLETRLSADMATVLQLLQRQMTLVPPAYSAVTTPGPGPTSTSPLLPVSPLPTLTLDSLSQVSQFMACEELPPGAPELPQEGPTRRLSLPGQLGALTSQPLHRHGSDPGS

Cmax (Mus musculus [2]): 893 ng/mL | GI90 (BGC-823): 2.2 µM | F (Mus musculus [3]): 100% | GI90 (SMMC-7721): 1.9 µM | solubility [4]: 136 µg/mL (≈ 286 µM)
Structure (SMILES): CN1C[C@H](C(=O)Nc2ccc(Cl)cc2)[C@@H](c2ccc(/C=C/C(=O)Nc3ccccc3N)cc2)C1 [listing 1 of 2 here]
inhibition in vivo at 100 mg/kg [1]: 50%

Structure (SMILES): CN1C[C@H](C(=O)Nc2ccc(Cl)cc2)[C@@H](c2ccc(/C=C/C(=O)Nc3ccccc3N)cc2)C1 [listing 2 of 2 here]
Activity (Mus musculus [5]): Active | Activity (Mus musculus [6]): inactive | Activity (Mus musculus [7]): inactive | Activity (Mus musculus [8]): Active | Activity (Mus musculus [9]): inactive | Activity (SGC-7901): Dose-dependent effect | inhibition (Mus musculus [10]): inactive | Activity (Mus musculus [11]): Active | Activity (Mus musculus [12]): inactive

CLhep predicted at 1 µM [13]: 14 mL/min/kg | Vd [14]: 3
Structure (SMILES): CN1C[C@H](C(=O)Nc2ccc(Cl)cc2)[C@@H](c2ccc(/C=C/C(=O)Nc3ccccc3N)cc2F)C1 (racemic)
pIC50 [15]: 5.15
